pEC50, pIC50: −log10 of the molar value. Converted amounts (≈) assume the structure as drawn.
Key:
[1] = Ratio of drug level in brain to plasma of rat at 10 mg/kg, po after 1 hr; assay type: ADME, organism-based; parameters: dose 10 mg/kg, route oral; conditions: brain and plasma, read-out: BPR
In short: (§1)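 Rats got a single 10 mg/kg oral dose (n = 2 animals). Brain and plasma were sampled at 1 h. Concentrations were measured by HPLC-tandem MS and averaged values reported. Brain/plasma ratio is brain level (ng/g) divided by plasma level (ng/mL).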

[2] = biological target: T1, Metabotropic glutamate receptor 5 (Homo sapiens, UniProt P41594); test: Positive allosteric modulation of human mGluR5 expressed in recombinant HEK293 cells by FLIPR assay; assay type: cell-based
In short: (§2)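 HEK293 cells recombinantly expressing human mGluR5 were seeded at 2×10^4 cells/well on poly-D-lysine. They were incubated overnight at 37 °C in glutamate/glutamine-free medium, then loaded for 1 h at 37 °C with calcium 5 dye containing 3 U/ml glutamic pyruvic transaminase and 3 mM sodium pyruvate. Calcium flux was read by FLIPR.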

[3] = Solubility of the compound in potassium phosphate buffer after 4 hrs by UPLC analysis; assay type: physicochemical
In short: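 DMSO stock of compound (300 μL) was diluted with 2 × 200 μL of 25 mM potassium phosphate buffer. The mixture was shaken on a titer plate shaker for 4 h.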

[4] = system: Liver microsomes; test: Intrinsic clearance in human liver microsomes; assay type: ADME, Microsome
In short: (§3)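 Intrinsic clearance was determined by the Obach method. Liver blood flow was taken as 1.5 L/min for human and 20 mL/min for rat. Human values are expressed in L/min and rat values in mL/min.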

[5] = system: Liver microsomes; test: Intrinsic clearance in rat liver microsomes; assay type: ADME, Microsome; in short: as §3
[6] = Plasma protein binding in human; assay type: ADME, cell-free; conditions: read-out: PPB (converted)
[7] = Plasma protein binding in rat; assay type: ADME, cell-free; conditions: read-out: PPB (converted)
[8] = Drug uptake in rat brain at 10 mg/kg, po after 1 hr; assay type: ADME, organism-based; parameters: dose 10 mg/kg, route oral; conditions: read-out: Drug uptake; in short: as §1
[9] = Plasma concentration in rat at 10 mg/kg, po after 1 hr; assay type: ADME, organism-based; parameters: dose 10 mg/kg, route oral; in short: as §1
[10] = biological target: T1, Metabotropic glutamate receptor 5; test: Negative allosteric modulation of human mGluR5 expressed in recombinant HEK293 cells by FLIPR assay; assay type: cell-based; conditions: for inhibition: concentration not given here; in short: as §2
[11] = biological target: T1, Metabotropic glutamate receptor 5; test: Binding affinity to human mGluR5 expressed in recombinant HEK293 cells by radiolabeled assay; assay type: cell-based
Target sequence in this assay (P41594 21-1212 limits assumed): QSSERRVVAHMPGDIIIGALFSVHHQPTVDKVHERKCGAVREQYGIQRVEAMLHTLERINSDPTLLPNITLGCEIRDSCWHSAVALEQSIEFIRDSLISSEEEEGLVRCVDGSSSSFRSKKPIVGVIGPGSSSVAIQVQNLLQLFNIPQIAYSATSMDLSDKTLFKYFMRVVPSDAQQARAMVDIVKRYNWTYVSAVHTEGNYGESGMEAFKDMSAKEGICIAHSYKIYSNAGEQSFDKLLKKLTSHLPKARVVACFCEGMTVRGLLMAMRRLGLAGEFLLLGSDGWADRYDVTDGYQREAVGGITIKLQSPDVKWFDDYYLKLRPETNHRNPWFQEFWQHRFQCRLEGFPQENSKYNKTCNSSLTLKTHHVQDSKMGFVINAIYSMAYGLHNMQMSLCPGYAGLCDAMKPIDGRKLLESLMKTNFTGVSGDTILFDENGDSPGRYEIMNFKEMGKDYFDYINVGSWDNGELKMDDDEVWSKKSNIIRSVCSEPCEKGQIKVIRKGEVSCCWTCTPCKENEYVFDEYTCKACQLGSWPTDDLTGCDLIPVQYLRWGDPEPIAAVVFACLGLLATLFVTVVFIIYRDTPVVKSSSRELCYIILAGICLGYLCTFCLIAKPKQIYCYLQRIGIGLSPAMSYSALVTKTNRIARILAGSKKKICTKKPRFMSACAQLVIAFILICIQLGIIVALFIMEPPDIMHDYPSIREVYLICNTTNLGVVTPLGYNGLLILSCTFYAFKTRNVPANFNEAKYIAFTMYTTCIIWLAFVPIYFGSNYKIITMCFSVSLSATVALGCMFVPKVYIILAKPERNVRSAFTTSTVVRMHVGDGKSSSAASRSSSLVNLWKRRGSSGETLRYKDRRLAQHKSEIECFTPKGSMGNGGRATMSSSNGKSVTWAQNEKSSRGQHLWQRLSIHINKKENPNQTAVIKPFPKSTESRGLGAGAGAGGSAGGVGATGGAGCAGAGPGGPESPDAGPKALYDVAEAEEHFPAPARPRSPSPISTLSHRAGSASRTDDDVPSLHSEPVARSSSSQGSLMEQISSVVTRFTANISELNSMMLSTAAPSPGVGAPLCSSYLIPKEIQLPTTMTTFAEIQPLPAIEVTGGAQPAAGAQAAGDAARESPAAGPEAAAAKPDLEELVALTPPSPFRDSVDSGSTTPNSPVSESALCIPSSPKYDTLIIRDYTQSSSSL

Row | SMILES | pEC50 [2] | Emax [2] [%] | pIC50 [10] | inhibition [10] [%] | Activity [2] [%] | further results
1 | O=C([C@H]1CC2CCC1C2)N1CC(c2nc(-c3cccc(F)c3)no2)C1 (stereo not given in full) | 7.14 | 140 | – | – | – | Kp at 1 h [1]: 2.33; solubility at 4 h [3]: 54 µM (≈ 18.4 µg/mL); CLH [4]: 59 L/min; CLH [5]: 16 mL/min; fraction unbound [6]: 0.007; fraction unbound [7]: 0.008; concentration at 1 h [8]: 84 ng/g; concentration at 1 h [9]: 36 ng/mL
2 | O=C(c1ccc(F)cc1)N1CC(c2nc(-c3cccc(Cl)c3)no2)C1 | < 5.00 | -12 | 5.40 | 60 | – | solubility at 4 h [3]: 47 µM (≈ 16.8 µg/mL)
3 | O=C(N1CCCC(F)C1)N1CC(c2nc(-c3cccc(Cl)c3)no2)C1 (stereo not given) | 6.70 | 51 | < 5.00 | – | 81 | –
4 | Cc1cccc(-c2noc(C3CN(S(=O)(=O)c4ccc(Cl)cc4)C3)n2)c1 | < 5.00 | 3 | 5.96 | 75 | – | –
5 | Cc1cccc(-c2noc([C@@H]3CCN3C(=O)c3ccc(F)c(F)c3)n2)c1 | 5.82 | 51 | < 5.00 | – | 92 | –
6 | O=C(c1ccc(Cl)cc1)N1CC(c2nc(-c3cccc(F)c3)no2)C1 | 5.60 | 62 | < 5.00 | – | 82 | –
7 | Cc1cccc(-c2noc(C3CN(C(=O)C4CCCC(C)C4)C3)n2)c1 (stereo not given) | 6.30 | 46 | < 5.00 | – | 19 | –
8 | CC1CCCN(C(=O)N2CC(c3nc(-c4cccc(Cl)c4)no3)C2)C1 (stereo not given) | < 5.00 | 6 | 5.47 | 69 | – | –
9 | O=C(C1CCC(F)(F)CC1)N1CC(c2nc(-c3cccc(Cl)c3)no2)C1 | 6.74 | 75 | < 5.00 | – | 3 | Kp at 1 h [1]: 1.75; Activity [11]: 3.8 µM; solubility at 4 h [3]: 130 µM (≈ 49.6 µg/mL); CLH [4]: 0.9 L/min; CLH [5]: 24 mL/min; fraction unbound [6]: 0.013; fraction unbound [7]: 0.031; concentration at 1 h [8]: 280 ng/g; concentration at 1 h [9]: 160 ng/mL
10 | O=C(C1CCC2(CCC2)CC1)N1CC(c2nc(-c3cccc(Cl)c3)no2)C1 | 5.96 | 40 | < 5.00 | – | 24 | –
11 | O=C(C1CCC(F)(F)CC1)N1CC(c2nc(-c3cccc(F)c3)no2)C1 | 6.28 | 53 | < 5.00 | 11 | – | –
12 | Cc1cccc(-c2noc(C3CN(C(=O)C4CCOC4)C3)n2)c1 (stereo not given) | < 5.00 | -7 | 5.89 | 80 | – | –
13 | CC1CCC(C(=O)N2CC(c3nc(-c4cccc(Cl)c4)no3)C2)CC1 (stereo not given) | 5.82 | 75 | < 5.00 | – | 120 | –
14 | O=C(C1CCC(C(F)(F)F)CC1)N1CC(c2nc(-c3cccc(Cl)c3)no2)C1 (stereo not given) | 6.00 | 40 | < 5.00 | – | 5 | –
15 | Cc1cccc(-c2noc([C@@H]3CCN3C(=O)c3ccccc3F)n2)c1 | < 5.00 | 6.2 | 5.74 | 58 | – | –
16 | Cc1cccc(-c2noc(C3CN(C(=O)C4CCC(C(F)(F)F)CC4)C3)n2)c1 (stereo not given) | 6.00 | 36 | < 5.00 | 3 | – | –
17 | O=C(Cc1ccc(F)cc1)N1CC[C@H]1c1nc(-c2cccc(F)c2)no1 | 5.92 | 29 | < 5.00 | – | 12 | –
18 | CC1CCN(C(=O)N2CC(c3nc(-c4cccc(Cl)c4)no3)C2)C1 (stereo not given) | < 5.00 | 88 | < 5.00 | 80 | – | –
19 | COC1CCN(C(=O)N2CC(c3nc(-c4cccc(Cl)c4)no3)C2)CC1 | < 5.00 | 11 | < 5.00 | – | – | –
20 | CC1CCCC(C(=O)N2CC(c3nc(-c4cccc(Cl)c4)no3)C2)C1 (stereo not given) | 6.39 | 53 | < 5.00 | – | 34 | –

Row | SMILES | pEC50 [2] | Emax [2] [%] | pIC50 [10] | inhibition [10] [%] | Activity [2] [%] | further results
21 | Cc1cccc(-c2noc(C3CN(C(=O)C4CCCCC4)C3)n2)c1 | 6.02 | 45 | < 5.00 | – | 20 | –
22 | Cc1ccc(C(=O)N2CC(c3nc(-c4cccc(F)c4)no3)C2)cc1 | 5.17 | 27 | < 5.00 | – | 30 | –
23 | Cc1ccc(S(=O)(=O)N2CC(c3nc(-c4cccc(Cl)c4)no3)C2)cc1 | < 5.00 | 2 | 6.04 | 75 | – | –
24 | CC1CCCCC1C(=O)N1CC(c2nc(-c3cccc(F)c3)no2)C1 (stereo not given) | 6.27 | 87 | < 5.00 | – | 48 | solubility at 4 h [3]: 180 µM (≈ 61.8 µg/mL); CLH [4]: 1.6 L/min; CLH [5]: 13 mL/min; fraction unbound [6]: 0.034; fraction unbound [7]: 0.055
25 | O=C(C1CCCCC1)N1CC(c2nc(-c3cccc(F)c3)no2)C1 | 6.00 | 46 | < 5.00 | – | 19 | –
26 | O=C(c1ccc(F)c(F)c1)N1CC(c2nc(-c3cccc(F)c3)no2)C1 | 5.49 | 35 | < 5.00 | – | 50 | –
27 | O=C(N1CCCCC1)N1CC(c2nc(-c3cccc(Cl)c3)no2)C1 | 6.43 | 44 | < 5.00 | – | 87 | –
28 | Cc1ccc(S(=O)(=O)N2CC(c3nc(-c4cccc(C)c4)no3)C2)cc1 | < 5.00 | 1 | 6.17 | 80 | – | –
29 | Cc1cccc(-c2noc([C@@H]3CCN3C(=O)Cc3ccc(F)cc3)n2)c1 | 5.72 | 24 | < 5.00 | – | 30 | –
30 | Cc1cccc(-c2noc(C3CN(S(=O)(=O)c4ccc(F)cc4)C3)n2)c1 | < 5.00 | 6 | 6.02 | 74 | – | –
31 | Cc1cccc(-c2noc(C3CN(C(=O)C4CCC(C)CC4)C3)n2)c1 (stereo not given) | 6.01 | 68 | < 5.00 | – | 49 | –
32 | O=C(C1CCCO1)N1CC(c2nc(-c3cccc(Cl)c3)no2)C1 (stereo not given) | < 5.00 | -3 | 6.05 | 79 | – | –
33 | O=C(N1CCC(F)CC1)N1CC(c2nc(-c3cccc(Cl)c3)no2)C1 | 6.00 | 41 | < 5.00 | – | 61 | –
34 | O=C(c1cccc(F)c1)N1CC(c2nc(-c3cccc(Cl)c3)no2)C1 | < 5.00 | -12 | 6.11 | 87 | – | –
35 | Cc1cccc(-c2noc(C3CN(C(=O)C4CCCC4)C3)n2)c1 | < 5.00 | -7 | 5.60 | 70 | – | –
36 | CC1CCC(C(=O)N2CC(c3nc(-c4cccc(F)c4)no3)C2)CC1 (stereo not given) | 5.66 | 47 | < 5.00 | – | 11 | –
37 | Cc1cccc(-c2noc(C3CN(C(=O)C4CCC4)C3)n2)c1 | < 5.00 | 3 | 6.00 | 77 | – | –
38 | Cc1cccc(-c2noc([C@@H]3CCN3C(=O)c3ccc(C#N)cc3)n2)c1 | < 5.00 | 88 | 5.85 | 72 | – | –
39 | O=S(=O)(c1ccc(Cl)cc1)N1CC(c2nc(-c3cccc(Cl)c3)no2)C1 | < 5.00 | 7 | 6.77 | 79 | – | –
40 | O=C(C1CCCCC1)N1CC(c2nc(-c3cccc(Cl)c3)no2)C1 | 6.28 | 43 | < 5.00 | – | 35 | –

Reference: ChEMBL document CHEMBL2150889, “Azetidinyl oxadiazoles as potent mGluR5 positive allosteric modulators” (Bioorg Med Chem Lett, 2012)
